Screens as filed in PubChem BioAssay.
The entries come from a sample that favours hits as a whole.
NALP1 yeast inh = NALP1 inflammasome inhibitors in reconstituted yeast, colorimetric, S. cerevisiae, triplicate retest; S. cerevisiae NALP1/ASC/caspase-1 growth, X-gal OD620, 72 h; inhibition, % at 10 µM; actives 0.61% (n = 280,000); AID 2071, 2009; in the data active = inhibition mostly above about 24%, no sharp cut-off; inactive = mostly below about 32%
NALP3 yeast inh = NALP3 inflammasome inhibitors in reconstituted yeast, primary screen, luminescence, uHTS; actives 0.39% (n = 330,000); inhibition, % at 10 µM; AID 2825, 2010; Yeast reconstituted NLRP3/ASC/caspase-1, beta-gal luminescence, 24 h;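 active = inhibition of 50% or more; inactive = inhibition below 50%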
L major viab = Leishmania major promastigote growth inhibition, primary screen; actives 9% (n = 200,000); inhibition, % at 10 µM; Leishmania major promastigotes, resazurin fluorescence viability; in the data active = inhibition above about 50%;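 note: promastigotes grown with compound for 44 hours at 28 °C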
T cruzi inh = inhibitors of intracellular T. cruzi growth, primary screen, luminescence, NIH3T3 host cells; inhibition, % (test concentration not listed); AID 1885, 2009; T. cruzi beta-gal in NIH3T3, 90 h; actives 1.4% (n = 300,000);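 active = mean inhibition across valid replicates above about 55%, limit read from the data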;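 note: signal also drops with host cell toxicity which is not excluded here; higher percent means less beta-gal luminescence so fewer parasites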
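Assay system: NIH/3T3 host cells with β-galactosidase reporter T. cruzi; input: 5,000 host fibroblasts per well; compound: single 50 nL compound addition per well in DMSO; timing: ≥90 h infection period, 3 h prior cell attachment; measured by: GalScreen β-gal luminescence, detergent lysis, 60 min; evaluation: percent inhibition of parasite-derived β-gal signal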
PolyA inh = polyadenylation inhibitors in yeast reporter cells, primary screen, luminescence, S. cerevisiae. activity score, % at 12 µM. S. cerevisiae SKY197-pL101 polyadenylation reporter, beta-gal luminescence; efflux-impaired pdr1/pdr3 knockout yeast; score 100 = 6 SD above DMSO. AID 1875, 2009. actives 0.02% (n = 300,000);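 active = lowest replicate activity score at least 50, where 100 means six control SD above control mean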;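 note: yeast exposed to compound for 9 h at 30 °C; higher score means more reporter readthrough which indicates perturbed polyadenylation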
Calb FLC = C. albicans growth inhibition with fluconazole, primary screen, CaCi-2 strain, Alamar Blue fluorescence; C. albicans CaCi-2 + fluconazole, 48 h; growth inhibition, % (concentration not given with the values); actives 0.57% (n = 300,000);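 active = growth inhibition above about 58% in most replicates, limit read from the data, passing the limit was not always enough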;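 note: all wells also contain fluconazole at 8 µg/ml as a sub-toxic cotreatment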
Each line names hits and unclear results; the compound was inactive in the other large screens.

CCCCn1cnc2c1c(=O)n(CC(=O)c1cc(C)n(C)c1C)c(=O)n2CC(C)C	L major viab 96
COc1ccc(CCNC(=O)CCS(=O)(=O)c2ccc3c(c2)NC(=O)CO3)cc1OC	none (no result: L major viab)
COc1ccc(C2=NC(c3ccccc3)CO2)cc1 (configuration not stated)	none
CCN(CC)S(=O)(=O)c1cc(NS(=O)(=O)c2cc(Cl)ccc2Cl)ccc1C	L major viab 51.0
CCc1ccc2[nH]c(C)c(CN3CCCCCC3)c(=O)c2c1	none (no result: L major viab)
CC(C)(C)c1cc(N)n2nc(C(C)(C)C)cc2n1	L major viab 65.8
CC(C)c1ccc(-n2cnn(-c3ncccc3[N+](=O)[O-])c2=O)cc1	none
COc1cc(-c2nc3ccccn3c2NCc2ccccc2)ccc1SC1CCCCC1	T cruzi inh 61 (no result: NALP1 yeast inh, L major viab)
CCN(CC)c1ccc(NC(=O)COC(=O)c2cccs2)cc1	NALP1 yeast inh 36, Calb FLC inconclusive
CC(=O)c1c(C)[nH]c(C(=O)Nc2ccc(C)c(C)c2)c1C	Calb FLC 95.7
CCOC(=O)c1c(NC(=S)Nc2ccccc2)sc2c1CC(C)(C)SC2	none
COc1ccc(/C=C/C(=O)N2CCCc3ccccc32)cc1	L major viab 60
CC(=O)c1c[nH]c(C(=O)NCc2cccc(C(F)(F)F)c2)c1	none (no result: L major viab)
COc1ccc(-n2nc(C#N)c(Cl)cc2=O)cc1	L major viab 99 (no result: T cruzi inh, PolyA inh, Calb FLC)
CCCOc1ccc(Cn2cnc3ccccc32)cc1	L major viab 87.5 (no result: T cruzi inh, PolyA inh, Calb FLC)
CCCOC(=O)c1ccc(NC(=O)/C=C/c2cccs2)cc1	NALP1 yeast inh 61
COc1ccccc1NS(=O)(=O)c1cccc(NC(=O)NC2CCCCC2)c1	L major viab 98.8
COCCC(=O)N(Cc1ccc2c(c1)OCO2)C(C(=O)NC1CCCCC1)c1ccncc1 (configuration not stated)	none
COCCNC(=O)/C(C#N)=C/C=C/c1ccccc1[N+](=O)[O-]	L major viab 81
Fc1cccc(-c2cc3nc4c(c(NCc5ccco5)n3n2)CCCC4)c1	L major viab 86.7
Cc1ccc2sc(N(CCCN(C)C)C(=O)CN3C(=O)c4ccccc4C3=O)nc2c1C	T cruzi inh 58
CCNC(=S)NNC(=O)c1ccccc1OC(F)F	Calb FLC inconclusive
CCOC(=O)N1CCN(S(=O)(=O)c2ccc(C(=O)N(CCCN(C)C)c3nc4ccc(OC)cc4s3)cc2)CC1	none (no result: L major viab)
Cc1oc2cc(Br)c(O)c(Br)c2c1-c1ccccc1	none (no result: NALP3 yeast inh, L major viab)
Cc1cccc(N2CCN(c3cccc(C)c3)C2c2cccnc2)c1	L major viab 99, T cruzi inh 66, Calb FLC inconclusive
Cc1nnc(SCC(=O)Nc2ccc(Cl)cn2)s1	L major viab 56.6
Cn1cccc1C1C(C#N)=C(N)OC2=C1C(=O)CC(C)(C)C2 (configuration not stated)	none
Cc1nnc(SCC(=O)Nc2nsc(-c3ccccc3)n2)s1	none
O=[N+]([O-])c1cc(CN2CCCC2)ccc1Sc1ccc(Cl)cc1	L major viab 95, T cruzi inh 62
O=C(Nc1nc2ccccc2s1)C1CCN(S(=O)(=O)c2cc([N+](=O)[O-])ccc2Cl)CC1	T cruzi inh 59 (no result: NALP1 yeast inh, L major viab)
O=C(Oc1cccc2ccccc12)C1CC1	none (no result: L major viab)
CN1CCN(C(=S)c2cn(Cc3cccc(F)c3)c3ccccc23)CC1	none
COc1cc(CO)c(OC)c([N+](=O)[O-])c1	none (no result: L major viab)
Cc1cc(C)cc(N(CC(=O)NC2CCCC2)C(=O)CCC(=O)Nc2cc(C)ccn2)c1	none (no result: L major viab)
CCN(CC)c1ccc(S(=O)(=O)N(CC)CC)cc1NC(=O)C1CCCC1	L major viab 61.0
CC(C)(Oc1ccc(F)cc1)C(=O)OCC(=O)c1ccc(S(C)(=O)=O)cc1	none (no result: NALP1 yeast inh, L major viab, T cruzi inh, PolyA inh, Calb FLC)
O=C(O)c1ccc(-c2nc(-c3ccc(Cl)c(Cl)c3)cs2)cc1	Calb FLC 89.5
COC(=O)N/N=C/c1c(C)c(C(=O)c2ccc(F)cc2)n2ccccc12	none
COc1ccc(OC)c(NC(=S)NCCCN2CCOCC2)c1	L major viab 62
Fc1ccccc1Cc1noc(CN2CCN(Cc3ccc4c(c3)OCO4)CC2)n1	L major viab 84, T cruzi inh 60
O=c1[nH]c(CN2CCN(S(=O)(=O)/C=C/c3ccccc3)CC2)nc2ccccc12	none
CSCCC(=O)N(C)CC1CCCN(CCc2cccc(C(F)(F)F)c2)C1 (configuration not stated)	T cruzi inh 55 (no result: L major viab)
Cc1ccc(NS(=O)(=O)c2ccc3c(c2)NC(=O)CCS3)c(Br)c1	none (no result: L major viab)
CC(C)(C)C(=O)NCCN1C(=O)S/C(=C\c2ccc([N+](=O)[O-])cc2)C1=O	L major viab 56.8
CCn1cc(C(=O)NC2CCCc3c2cnn3-c2cccc(C)c2C)cn1 (configuration not stated)	none (no result: L major viab)
COc1ccc(N(CC(=O)Nc2ccc(OC)cc2OC)S(=O)(=O)c2ccccc2)cc1	none
CN(C)CCCN(C(=O)c1ccc2c(c1)CCCC2)c1nc2c(F)cccc2s1	T cruzi inh 58.2
COc1ccc(C2Nc3ccccc3C(=O)N2NS(C)(=O)=O)cc1 (configuration not stated)	none
CCOc1ccc(Oc2c(C)oc3cc(O)ccc3c2=O)cc1	NALP1 yeast inh 25
O=C(c1ccc2[nH]c(=O)c(=O)[nH]c2c1)N1CCN(Cc2ccccc2)CC1	none (no result: L major viab)
COc1ccc(NC(=O)CCCC(=O)OCC(=O)c2cccc(OC)c2)cc1	none (no result: L major viab)
Cc1ccccc1NCc1nc2ccccc2n1C	none (no result: L major viab)
CCOC(=O)c1c(NC(=O)CC2Nc3ccccc3NC2=O)sc(C)c1C (configuration not stated)	L major viab 58
S=C(Nc1ccc(Cl)cc1)NC1CCCCC1	none (no result: L major viab)
COc1ccccc1NC(=O)C1=C(C)Nc2nnnn2C1c1cc(Br)ccc1OC (configuration not stated)	L major viab 97
COc1ccc(CN2CCCC(C(=O)c3cccc(C(F)(F)F)c3)C2)cc1O (configuration not stated)	L major viab 84.2
CCN(CC)S(=O)(=O)c1cc(NS(=O)(=O)c2cccs2)ccc1C	none (no result: NALP1 yeast inh, L major viab, T cruzi inh, PolyA inh, Calb FLC)
Cc1[nH]c2ccc(F)cc2c1CCN(Cc1ccncc1)C(=S)Nc1cccc(F)c1	L major viab 99.2
Cc1c(-c2ccccc2)oc2c(C(=O)OCC(=O)Nc3ccc(C(N)=O)cc3)cccc2c1=O	L major viab 53
COc1ccc(-c2csc(NC3CCCCC3)n2)c(OC)c1	none (no result: L major viab)
COCCNC(=O)/C(C#N)=C/c1cccc(/C=C(\C#N)C(=O)NCCOC)c1	L major viab 99 (no result: NALP3 yeast inh)
Cc1ccc2c(N)c(C(=O)N(c3ccccc3)c3ccccc3)sc2n1	T cruzi inh 67
O=C(Nc1ccccc1N1CCOCC1)c1ccccc1NS(=O)(=O)c1ccc(F)c(F)c1	none
